From ChEMBL document CHEMBL1139204, “Synthesis and biological activity of 5-aza-ellipticine derivatives” (Bioorg Med Chem Lett, 2007)
Active and inactive are the calls of the source. No cut-off for these calls is given here.

These compounds were tested on NIH3T3 (assay: Growth inhibition of mouse NIH3T3 cells by MTT assay).
Assay type: cell-based
Outline: (§1)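 MTT cytotoxicity assay in human colon adenocarcinoma HCT116 cells and murine NIH 3T3 fibroblast cells treated with the novel 5-aza-ellipticine derivatives; toxicity read by MTT reduction.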
Compound `COc1ccc2[nH]c3nc4ccnc(Cl)c4c(C)c3c2c1` has an IC50 of over 1000 nM. Work on `COc1ccc2[nH]c3nc4ccnc(NCCCN(C)CCCN)c4c(C)c3c2c1` yielded an IC50 of 600 nM. Work on `COc1ccc2[nH]c3c(C)c4ccnc(NCCCN(C)CCCN)c4c(C)c3c2c1` yielded an IC50 of 20 nM. Work on `COc1ccc2[nH]c3nc4ccnc(NCCCNCCCN)c4c(C)c3c2c1` yielded an IC50 of 1000 nM. In the case of `Cc1c2ccncc2c(C)c2c1[nH]c1ccccc12` [ELLIPTECINE], the IC50 is reported as 3 nM.

Each compound was assayed on HCT-116 (assay: Growth inhibition of human HCT116 cells by MTT assay).
Assay type: functional, cell-based
Outline: as §1
With `COc1ccc2[nH]c3nc4ccnc(Cl)c4c(C)c3c2c1` the IC50 was over 1000 nM. In the case of `COc1ccc2[nH]c3c(c(C)c4c(NCCCNCCCN)nccc4[n+]3C)c2c1`, the IC50 is reported as 2000 nM. For `CC[n+]1c2ccnc(NCCCNCCCN)c2c(C)c2c3cc(OC)ccc3[nH]c21`, the IC50 was 400 nM. `COc1ccc2[nH]c3nc4ccnc(NCCCN(C)CCCN)c4c(C)c3c2c1` showed an IC50 of 300 nM. `COc1ccc2[nH]c3c(C)c4ccnc(NCCCN(C)CCCN)c4c(C)c3c2c1` was tested, and the IC50 was 70 nM. `CC[n+]1c2ccnc(O)c2c(C)c2c3cc(OC)ccc3[nH]c21` was tested, and the IC50 was 3000 nM. Work on `CC[n+]1c2ccnc(NCCCNCCCNc3nccc4c3c(C)c3c5cc(OC)ccc5[nH]c3[n+]4CC)c2c(C)c2c3cc(OC)ccc3[nH]c21` yielded an IC50 of 300 nM. `COc1ccc2[nH]c3c(c(C)c4c(NCCCN5CCN(CCCN)CC5)nccc4[n+]3C)c2c1` gave an IC50 of over 10000 nM. `Cc1c2ccncc2c(C)c2c1[nH]c1ccccc12` [ELLIPTECINE] was tested, and the IC50 was 300 nM. In the case of `COc1ccc2[nH]c3c(c(C)c4c(O)nccc4[n+]3C)c2c1`, the IC50 is reported as 200 nM.

Species on record: Homo sapiens
Assay: Inhibition of topoisomerase 2-mediated kDNA de-catenation
Outline: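 Topoisomerase II decatenation of kinetoplast DNA (kDNA), run with a commercial kit following the manufacturer's recommended procedure. Decatenation depends on topo II double-strand break and re-ligation. A known topo II-active reference agent served as positive control.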
With `COc1ccc2[nH]c3nc4ccnc(NCCCN(C)CCCN)c4c(C)c3c2c1` the Activity was “Active”. For `Cc1c2ccncc2c(C)c2c1[nH]c1ccccc12` [ELLIPTECINE], the Activity was “Active”.
